According to ChEMBL document CHEMBL1152300, “Ligand specificity of constitutive androstane receptor as probed by induced-fit docking and mutagenesis” (J Med Chem, 2008):

Tests used:
[1] = biological target: T1, Nuclear receptor subfamily 1 group I member 3 (Mus musculus, UniProt O35627, H213A); test: Enhancement of nuclear co-repressor receptor binding to mouse CAR H213A mutant […] at 10 uM by yeast two-hybrid assay; assay type: cell-based
How it was run: (§1)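 Yeast two-hybrid: yeast expressing wild-type or mutant mouse CAR LBD plus SRC-1 or NCoR, selected on SD medium lacking Leu and Trp. Pooled colonies treated with DMSO or test chemical for 3.5 h. β-Galactosidase normalized to cell density. SRC-1 reference: wild-type + DMSO = 100. NCoR reference: 10 µM androstenol = 100. Mean ± SD, two independent determinations, each in triplicate.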

[2] = biological target: Nuclear receptor subfamily 1 group I member 3 (Mus musculus, UniProt O35627, L212A); test: Effect on nuclear co-repressor receptor binding to mouse CAR L212A mutant […] at 1 uM by yeast two-hybrid assay; assay type: cell-based; conditions: read-out: Activity
Sequence of Nuclear receptor subfamily 1 group I member 3 (Mus musculus, UniProt O35627, L212A) (O35627 whole entry L212A, the tested form may be a part): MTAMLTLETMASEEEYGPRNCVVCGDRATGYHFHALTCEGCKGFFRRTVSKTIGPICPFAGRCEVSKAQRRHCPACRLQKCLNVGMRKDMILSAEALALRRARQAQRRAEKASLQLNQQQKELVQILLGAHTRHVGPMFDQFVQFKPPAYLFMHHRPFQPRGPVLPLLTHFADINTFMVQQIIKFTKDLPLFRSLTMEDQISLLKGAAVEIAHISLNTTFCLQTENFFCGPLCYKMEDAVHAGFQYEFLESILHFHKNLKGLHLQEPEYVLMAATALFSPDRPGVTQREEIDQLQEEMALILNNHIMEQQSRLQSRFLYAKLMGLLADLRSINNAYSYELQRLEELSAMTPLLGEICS
How it was run: (§2)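 Yeast expressing wild-type or mutant mouse CAR LBD plus NCoR, selected on SD plates lacking leucine and tryptophan. Pooled colonies treated with DMSO or compound for 3.5 h. β-Galactosidase activity normalized to cell density. Reference is 10 µM androstenol (=100). Mean ± SD of two independent determinations, each in triplicate.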

[3] = biological target: T2, Nuclear receptor subfamily 1 group I member 3 (Mus musculus, UniProt O35627, T350A); test: Decrease in steroid receptor coactivator 1 binding to mouse CAR T350A mutant […] at 1 uM by yeast two-hybrid assay; assay type: cell-based; conditions: read-out: Activity
T2 sequence (O35627 whole entry T350A): as the sequence (O35627 whole entry L212A, the tested form may be a part) above, with A212L, T350A counted along it
How it was run: as §2, with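 “SRC-1,” for “NCoR,”, “wild-type CAR + SRC-1 with DMSO” for “10 µM androstenol”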

[4] = biological target: T3, Nuclear receptor subfamily 1 group I member 3 (Mus musculus, UniProt O35627, N175A); test: Decrease in mouse CAR N175A mutant activation expressed in HEK293 cells at 1 uM by mammalian one-hybrid assay; assay type: cell-based; conditions: read-out: Activity
T3 sequence (O35627 whole entry N175A, the tested form may be a part): as the sequence (O35627 whole entry L212A, the tested form may be a part) above, with N175A, A212L counted along it
How it was run: (§3)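 GAL4 DBD fused to mouse CAR LBD (residues 118-358), wild type or point mutant, cotransfected with UASx4-tk-luc reporter and pCMVβ into HEK293 cells. Cells cultured with DMSO (0.1% v/v) or compound (final 1, 2 or 10 µM). Lysed 24 h post-transfection. Luciferase normalized to β-galactosidase, expressed relative to empty GAL4 vector (=1.0). Mean ± SD, three independent experiments.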

[5] = biological target: T1, Nuclear receptor subfamily 1 group I member 3; test: Effect on steroid receptor co-activator 1 binding to mouse CAR H213A mutant […] at 1 uM by yeast two-hybrid assay; assay type: cell-based; conditions: read-out: Activity
How it was run: as §2, with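 “SRC-1,” for “NCoR,”, “wild-type CAR + SRC-1 with DMSO” for “10 µM androstenol”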

[6] = biological target: T4, Nuclear receptor subfamily 1 group I member 3 (Mus musculus, UniProt O35627, S251L); test: Effect on nuclear co-repressor receptor binding to mouse CAR S251L mutant […] at 1 uM by yeast two-hybrid assay; assay type: cell-based; conditions: read-out: Activity; how it was run: as §2
T4 sequence (O35627 whole entry S251L): as the sequence (O35627 whole entry L212A, the tested form may be a part) above, with A212L, S251L counted along it

[7] = biological target: Nuclear receptor subfamily 1 group I member 3 (Mus musculus, UniProt O35627, L253F); test: Effect on steroid receptor coactivator 1 binding to mouse CAR L253F mutant […] at 1 uM by yeast two-hybrid assay; assay type: cell-based; conditions: read-out: Activity
Sequence of Nuclear receptor subfamily 1 group I member 3 (Mus musculus, UniProt O35627, L253F) (O35627 whole entry L253F, the tested form may be a part): as the sequence (O35627 whole entry L212A, the tested form may be a part) above, with A212L, L253F counted along it
How it was run: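 Yeast two-hybrid assay. Yeast co-expressing wild-type or mutant mouse CAR LBD and the SRC-1 partner were selected on SD plates lacking leucine and tryptophan. Random colonies were pooled and amplified, then treated with DMSO or test chemical for 3.5 h. β-galactosidase activity was normalized to cell density and set relative to wild-type mCAR + SRC-1 with DMSO (=100). Mean ± standard deviation of two determinations, each in triplicate.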

[8] = biological target: T2, Nuclear receptor subfamily 1 group I member 3; test: Activation of mouse CAR T350A mutant expressed in HEK293 cells at 10 uM by mammalian one-hybrid assay; assay type: cell-based; conditions: hek293, 10 µM; how it was run: as §3
[9] = biological target: T5, mouse CAR (NR1I3), wild type (Mus musculus, UniProt O35627); test: Decrease in wild type mouse CAR activation expressed in HEK293 cells at 10 uM by mammalian one-hybrid transactivation assay; assay type: cell-based; conditions: HEK293 cells expressing wild type mouse CAR, read-out: Activity; how it was run: as §3
T5 sequence (O35627 whole entry): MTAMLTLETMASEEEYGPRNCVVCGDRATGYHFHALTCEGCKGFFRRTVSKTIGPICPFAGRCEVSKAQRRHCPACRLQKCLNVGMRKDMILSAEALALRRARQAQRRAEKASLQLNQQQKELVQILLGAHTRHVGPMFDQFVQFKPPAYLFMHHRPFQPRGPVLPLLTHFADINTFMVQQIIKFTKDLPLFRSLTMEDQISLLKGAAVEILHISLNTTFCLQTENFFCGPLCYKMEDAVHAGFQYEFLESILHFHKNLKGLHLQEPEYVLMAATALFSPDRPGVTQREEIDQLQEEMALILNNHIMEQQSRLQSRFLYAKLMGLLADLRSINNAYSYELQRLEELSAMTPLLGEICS

[10] = biological target: T6, Nuclear receptor subfamily 1 group I member 3 (Mus musculus, UniProt O35627); test: Increase in nuclear co-repressor receptor binding to wild type mouse CAR expressed in HEK293 cells at 10 uM by yeast two-hybrid assay; conditions: hek293, 10 µM
T6 sequence (O35627 whole entry): T5 sequence (O35627 whole entry)

[11] = biological target: Nuclear receptor subfamily 1 group I member 3 (Mus musculus, UniProt O35627, I252L); conditions: HEK293, mouse
Sequence of Nuclear receptor subfamily 1 group I member 3 (Mus musculus, UniProt O35627, I252L) (O35627 whole entry I252L): as the sequence (O35627 whole entry L212A, the tested form may be a part) above, with A212L, I252L counted along it

[12] = biological target: Nuclear receptor subfamily 1 group I member 3 (Mus musculus, UniProt O35627, T350M); test: Effect on steroid receptor coactivator 1 binding to mouse CAR T350M mutant […] at 2 uM by yeast two-hybrid assay; assay type: cell-based; conditions: read-out: Activity; how it was run: as §1
Sequence of Nuclear receptor subfamily 1 group I member 3 (Mus musculus, UniProt O35627, T350M) (O35627 whole entry T350M): as the sequence (O35627 whole entry L212A, the tested form may be a part) above, with A212L, T350M counted along it

[13] = biological target: T3, Nuclear receptor subfamily 1 group I member 3; test: Decrease in mouse CAR N175A mutant activation expressed in HEK293 cells at 2 uM by mammalian one-hybrid assay; assay type: cell-based; conditions: read-out: Activity
How it was run: (§4)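 GAL4-DBD fused to mouse CAR LBD (residues 118-358), wild-type or point mutant, cotransfected with UASx4-tk-luc reporter and pCMVβ into HEK293 cells. Cells were exposed to final 1 µM, 2 µM or 10 µM test chemical, or 0.1% v/v DMSO, for 24 h after transfection. Luciferase was normalized to β-galactosidase and set against empty GAL4 vector (=1.0). Mean ± standard deviation, three independent experiments.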

[14] = biological target: T4, Nuclear receptor subfamily 1 group I member 3; test: Decrease in steroid receptor coactivator 1 binding to mouse CAR S251L mutant […] at 2 uM by yeast two-hybrid assay; assay type: cell-based; conditions: read-out: Activity; how it was run: as §1
[15] = biological target: T1, Nuclear receptor subfamily 1 group I member 3; test: Enhancement of nuclear co-repressor receptor binding to mouse CAR H213A mutant […] at 2 uM by yeast two-hybrid assay; assay type: cell-based; how it was run: as §1
[16] = biological target: T1, Nuclear receptor subfamily 1 group I member 3; test: Effect on steroid receptor co-activator 1 binding to mouse CAR H213A mutant […] at 2 uM by yeast two-hybrid assay; assay type: cell-based; conditions: read-out: Activity; how it was run: as §1
[17] = biological target: Nuclear receptor subfamily 1 group I member 3 (Mus musculus, UniProt O35627, F171A); test: Activation of mouse CAR F171A mutant expressed in HEK293 cells at 2 uM by mammalian one-hybrid assay; assay type: cell-based; conditions: hek293, 2 µM; how it was run: as §4
Sequence of Nuclear receptor subfamily 1 group I member 3 (Mus musculus, UniProt O35627, F171A) (O35627 whole entry F171A): as the sequence (O35627 whole entry L212A, the tested form may be a part) above, with F171A, A212L counted along it

[18] = biological target: Nuclear receptor subfamily 1 group I member 3 (Mus musculus, UniProt O35627, F171L); conditions: HEK293, mouse
Sequence of Nuclear receptor subfamily 1 group I member 3 (Mus musculus, UniProt O35627, F171L) (O35627 whole entry F171L): as the sequence (O35627 whole entry L212A, the tested form may be a part) above, with F171L, A212L counted along it

T1 sequence (O35627 whole entry H213A, the tested form may be a part): as the sequence (O35627 whole entry L212A, the tested form may be a part) above, with A212L, H213A counted along it

## COc1ccc(C(=O)CCCc2ccccc2)cc1
[1]
  Activity: >= 50%

## Clc1cnc(Oc2ccc(Oc3ncc(Cl)cc3Cl)cc2)c(Cl)c1
[2]
  activity at 1 µM: < 50%
[3]
  inhibition at 1 µM: ≥ 50%
[4]
  inhibition at 1 µM: < 50%
[5]
  activity at 1 µM: < 50%
[6]
  activity at 1 µM: < 50%
[7]
  activity at 1 µM: < 50%

## C[C@]12CC[C@@H](O)C[C@@H]1CC[C@@H]1[C@@H]2CC[C@]2(C)C=CC[C@@H]12 [ANDROSTENOL]
[8]
  Activity: < 50%
[9]
  inhibition at 10 µM: > 60%
[10]
  FC: 49
[11]
  activity at 10 µM: < 50%

## Clc1ccccc1C(c1ccccc1)(c1ccccc1)n1ccnc1 [CLOTRIMAZOLE]
[12]
  activity at 2 µM: < 50%
[13]
  inhibition at 2 µM: 50%
[14]
  inhibition at 2 µM: ≥ 50%
[15]
  Activity: > 150%
[16]
  activity at 2 µM: < 50%
[17]
  Activity: > 100%

## COc1ccc(C(c2ccc(OC)cc2)C(Cl)(Cl)Cl)cc1 [METHOXYCHLOR]
[18]
  activity at 10 µM: < 50%
